According to ChEMBL document CHEMBL1667736, “Tirucallane triterpenoids from Cornus walteri” (J Nat Prod, 2011):
pIC50: −log10 of the molar value.

Columns and labels:
Type in all cases: functional, cell-based
XF498 = assay: Cytotoxicity against human XF498 cells by SRB assay
Procedure, shortened: (§1)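 Sulforhodamine B (SRB) cytotoxicity assay on cultured human cancer lines: A549 (non-small cell lung adenocarcinoma), SK-OV-3 (ovarian), SK-MEL-2 (skin melanoma), XF498 (CNS). Assays were run at the Korea Research Institute of Chemical Technology. Etoposide served as positive control. Potency is expressed as IC50 in µM.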

SK-MEL-2 = assay: Cytotoxicity against human SK-MEL-2 cells by SRB assay; procedure, shortened: as §1
A549 = assay: Cytotoxicity against human A549 cells by SRB assay; procedure, shortened: as §1
SK-OV-3 = assay: Cytotoxicity against human SKOV3 cells by SRB assay; procedure, shortened: as §1

**Q.** Which results are given for `CC(C)CCC[C@H](C)[C@@H]1CC[C@]2(C)C3=CCC4C(C)(C)C(=O)C=C[C@]4(C)[C@H]3CC[C@@]12C` (stereo not given in full) [CORNUSALTERIN E]?
**A.** pIC50 (XF498): 4.88; pIC50 (SK-MEL-2): 4.90; pIC50 (A549): 4.74; pIC50 (SK-OV-3): 4.85

**Q.** Which results are given for `COC(C)(C)/C=C/C[C@H](C)[C@@H]1CC[C@]2(C)[C@@H]3CCC4C(C)(C)C(=O)CC[C@]4(C)[C@H]3CC[C@@]12C` (stereo not given in full) [CORNUSALTERIN B]?
**A.** pIC50 (XF498): 4.54; pIC50 (SK-MEL-2): 4.74; pIC50 (A549): 4.54; pIC50 (SK-OV-3): 4.72

**Q.** How did the pIC50 (XF498) turn out when `CO[C@H](C=C(C)C)C[C@H](C)[C@@H]1CC[C@]2(C)C3=CCC4C(C)(C)C(=O)CC[C@]4(C)C3=CC[C@@]12C` (stereo not given in full) [CORNUSALTERIN I] was run?
**A.** 4.91

**Q.** And the pIC50 (SK-MEL-2)?
**A.** 4.98

**Q.** What about the pIC50 (A549) of the same compound?
**A.** 4.75

**Q.** And the pIC50 (SK-OV-3)?
**A.** 4.87

**Q.** How did the pIC50 (XF498) turn out when `CO[C@@H](C=C(C)C)C[C@H](C)[C@@H]1CC[C@]2(C)C3=CCC4C(C)(C)C(=O)CC[C@]4(C)[C@H]3CC[C@@]12C` (stereo not given in full) [CORNUSALTERIN G] was run?
**A.** 4.69

**Q.** What about the pIC50 (SK-MEL-2) of the same compound?
**A.** 4.74

**Q.** What about the pIC50 (A549) of the same compound?
**A.** 4.52

**Q.** And the pIC50 (SK-OV-3)?
**A.** 4.57

**Q.** Which results are given for `COC(C)(C)/C=C/C[C@H](C)[C@@H]1CC[C@]2(C)C3=CCC4C(C)(C)[C@@H](O)CC[C@]4(C)[C@H]3CC[C@@]12C` (stereo not given in full) [CORNUSALTERIN A]?
**A.** pIC50 (XF498): 4.76; pIC50 (SK-MEL-2): 4.92; pIC50 (A549): 4.65; pIC50 (SK-OV-3): 4.90

**Q.** Which results are given for `COc1cc([C@@H]2c3cc4c(cc3[C@@H](O[C@@H]3O[C@@H]5CO[C@@H](C)O[C@H]5[C@H](O)[C@H]3O)[C@H]3COC(=O)[C@H]23)OCO4)cc(OC)c1O` [ETOPOSIDE]?
**A.** pIC50 (XF498): 5.76; pIC50 (SK-MEL-2): 5.93; pIC50 (A549): 5.73; pIC50 (SK-OV-3): 5.74

**Q.** `CO[C@H](C=C(C)C)C[C@H](C)[C@@H]1CC[C@]2(C)C3=CCC4C(C)(C)C(=O)CC[C@]4(C)[C@H]3CC[C@@]12C` (stereo not given in full) [CORNUSALTERIN H] was tested. Which pIC50 (XF498) did it give?
**A.** 4.73

**Q.** What about the pIC50 (SK-MEL-2) of the same compound?
**A.** 4.75

**Q.** And the pIC50 (A549)?
**A.** 4.54

**Q.** What about the pIC50 (SK-OV-3) of the same compound?
**A.** 4.67

**Q.** Which results are given for `CO[C@@H](C=C(C)C)C[C@H](C)[C@@H]1CC[C@]2(C)C3=CCC4C(C)(C)[C@@H](O)CC[C@]4(C)[C@H]3CC[C@@]12C` (stereo not given in full) [CORNUSALTERIN J]?
**A.** pIC50 (XF498): 4.74; pIC50 (SK-MEL-2): 4.91; pIC50 (A549): 4.60; pIC50 (SK-OV-3): 4.75

**Q.** `COC(C)(C)/C=C/C[C@H](C)[C@@H]1CC[C@]2(C)C3=CCC4C(C)(C)C(=O)CC[C@]4(C)[C@H]3CC[C@@]12C` (stereo partly drawn) [(-)-LEUCOPHYLLONE] was tested. Which pIC50 (XF498) did it give?
**A.** 4.74

**Q.** What about the pIC50 (SK-MEL-2) of the same compound?
**A.** 4.67

**Q.** What about the pIC50 (A549) of the same compound?
**A.** 4.60

**Q.** What about the pIC50 (SK-OV-3) of the same compound?
**A.** 4.74

**Q.** How did the pIC50 (XF498) turn out when `CC(C)CCC[C@H](C)[C@@H]1CC[C@]2(C)[C@@H]3CC=C4C(C)(C)C(=O)C[C@@H](O)[C@]4(C)[C@H]3CC[C@@]12C` [CORNUSALTERIN K] was run?
**A.** 4.92

**Q.** And the pIC50 (SK-MEL-2)?
**A.** 4.91

**Q.** What about the pIC50 (A549) of the same compound?
**A.** 4.93

**Q.** What about the pIC50 (SK-OV-3) of the same compound?
**A.** 4.89

**Q.** How did the pIC50 (XF498) turn out when `COC(C)(C)/C=C/C[C@H](C)[C@@H]1CC[C@]2(C)[C@@H]3CCC4C(C)(C)[C@@H](O)CC[C@]4(C)[C@H]3CC[C@@]12C` (stereo not given in full) [CORNUSALTERIN C] was run?
**A.** 4.76

**Q.** And the pIC50 (SK-MEL-2)?
**A.** 4.92

**Q.** What about the pIC50 (A549) of the same compound?
**A.** 4.63

**Q.** And the pIC50 (SK-OV-3)?
**A.** 4.78

**Q.** `CC(C)CCC[C@H](C)[C@@H]1CC[C@]2(C)C3=CCC4C(C)(C)C=CC(=O)[C@]4(C)[C@H]3CC[C@@]12C` (stereo not given in full) [CORNUSALTERIN F] was tested. Which pIC50 (XF498) did it give?
**A.** 4.61

**Q.** What about the pIC50 (SK-MEL-2) of the same compound?
**A.** 4.67

**Q.** What about the pIC50 (A549) of the same compound?
**A.** 4.57

**Q.** What about the pIC50 (SK-OV-3) of the same compound?
**A.** 4.56

**Q.** Which results are given for `CC(C)=C[C@H]1C[C@@H]([C@@H]2CC[C@]3(C)C4=CCC5C(C)(C)C(=O)CC[C@]5(C)[C@H]4CC[C@@]23C)CO1` (stereo not given in full) [DEOXYFLINDISSONE]?
**A.** pIC50 (XF498): 5.29; pIC50 (SK-MEL-2): 5.22; pIC50 (A549): 5.40; pIC50 (SK-OV-3): 5.44

**Q.** Which results are given for `C=C(C)/C=C/C[C@H](C)[C@@H]1CC[C@]2(C)C3=CCC4C(C)(C)C(=O)CC[C@]4(C)[C@H]3CC[C@@]12C` (stereo not given in full) [CORNUSALTERIN D]?
**A.** pIC50 (XF498): 4.75; pIC50 (SK-MEL-2): 4.90; pIC50 (A549): 4.57; pIC50 (SK-OV-3): 4.84

**Q.** Which results are given for `CC(C)=C[C@@H]1C[C@@H]([C@@H]2CC[C@]3(C)C4=CCC5C(C)(C)C(=O)CC[C@]5(C)[C@H]4CC[C@@]23C)CO1` (stereo not given in full) [CORNUSALTERIN L]?
**A.** pIC50 (XF498): 5.24; pIC50 (SK-MEL-2): 5.33; pIC50 (A549): 5.37; pIC50 (SK-OV-3): 5.42
